Most compounds without a hit are left out; they make up all but 1.7% or so of the library.
V-ATPase pHluor = alters yeast V-ATPase proton transport; S. cerevisiae, pHLuorin cytosolic pH fluorescence; response, % at 10 µM; actives 0.37% (n = 350,000); in the data active means response mostly above about 7.3%, no sharp cut-off; inactive means mostly below about 5.4%; further: actives read high
Vif inh = HIV Vif inhibition; HEK293T cells, Vif self-association by quenched fluorescence, imaging, 24 h; inhibition, % at 7.49 µM; actives 0.35% (n = 340,000); AID 602346; in the data active means inhibition above about 50%, passing the limit was not always enough; inconclusive means no clear call, values can overlap the other calls; inactive means below about 31%
CaV13 FRET inh = Disruptors of the CACNA1D IQ motif to Ca2+-dependent inactivation inhibitor domain association, primary screening, Förster resonance energy transfer in intact living …; inhibition, % at 12.3 µM; HEK cells, CFP/YFP FRET ICDI-IQ, plate reader, 10 min; percent FRET-ratio fall versus neutral wells; AID 743397; actives 0.098% (n = 340,000);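 active means mean replicate inhibition of at least 30% and at least 1% of replicates passing that level; inconclusive means only one of the two criteria is met; inactive means neither criterion is met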
SR-BI HDL uptake = inhibitors of mouse SR-BI mediated HDL lipid uptake; ldlA[mSR-BI] CHO cells, DiI-HDL uptake fluorescence, 3 h; actives 0.96% (n = 320,000); inhibition, % at 12.5 µM; AID 488896;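 active means mean replicate inhibition of at least 70% and a set share of replicates each scoring 70 or more; inconclusive means meets just one of the two criteria; inactive means fails both criteria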
Target sequence (Q61009 whole entry, looked up): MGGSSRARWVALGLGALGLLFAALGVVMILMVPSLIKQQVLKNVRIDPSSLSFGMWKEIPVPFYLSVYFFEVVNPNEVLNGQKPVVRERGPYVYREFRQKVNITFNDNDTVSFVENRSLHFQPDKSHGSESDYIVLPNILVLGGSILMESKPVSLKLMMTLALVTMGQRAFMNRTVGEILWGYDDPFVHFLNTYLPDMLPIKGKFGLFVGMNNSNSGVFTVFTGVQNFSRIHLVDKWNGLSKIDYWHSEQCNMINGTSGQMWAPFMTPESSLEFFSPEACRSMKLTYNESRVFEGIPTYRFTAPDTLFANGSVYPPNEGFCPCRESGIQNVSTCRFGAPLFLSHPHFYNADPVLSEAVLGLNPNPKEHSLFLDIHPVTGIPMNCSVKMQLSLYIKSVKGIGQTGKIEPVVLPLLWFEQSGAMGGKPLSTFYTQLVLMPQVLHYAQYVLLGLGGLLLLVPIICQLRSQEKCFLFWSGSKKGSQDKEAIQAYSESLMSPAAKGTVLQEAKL
SR-BI uptake up = enhances SR-BI lipid uptake from DiI-HDL. activation, % at 12.5 µM. CHO ldlA[mSR-BI] cells, DiI-HDL uptake fluorescence, 3 h; 100 = double the neutral-control signal. actives 0.096% (n = 320,000);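 active means mean replicate activation of at least 60% and every replicate at or above 60%; inconclusive means mean or all-replicate condition met, but not both; inactive means mean below 60% and not all replicates reaching 60%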
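Test system: SR-BI-overexpressing, LDLR-lacking CHO cells; Medium: Ham's F12 with 0.5% BSA, HEPES 25 mM, pH 7.4; Schedule: 3 h, 37 °C; Technique: bottom-read fluorescence, 550/595 nm.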
NTR1 agonist = agonists of human neurotensin receptor NTR1; AID 493036; activation, % at 20 µM; P30989; NTR1-U2OS beta-arrestin-GFP spot imaging, agonist mode; actives 0.17% (n = 330,000);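 active means activation at or above 40% of the spot to cytoplasm intensity ratio, with at least 20 cells analyzed; inconclusive means wells under 20 cells, flagged as cytotoxic or low count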
A number is an active result.

Results for CCN(CC)C(=O)Cn1cc(C(=O)C(=O)Nc2ccc3c(c2)OCCO3)c2ccccc21 ?
V-ATPase pHluor: inactive; Vif inh: inactive; CaV13 FRET inh: inactive; SR-BI HDL uptake: 77.0; SR-BI uptake up: inactive; NTR1 agonist: inactive

How did Cc1occc1C(=O)N/N=C/C1=C(N2CCOCC2)C(=C\c2ccc(Cl)cc2Cl)/CC1 do in these assays?
V-ATPase pHluor: inactive; Vif inh: inactive; CaV13 FRET inh: inactive; SR-BI HDL uptake: 77.1; SR-BI uptake up: inactive; NTR1 agonist: inactive

What do the screens show for `Cc1ccc(SCC(=O)NN2C(=O)c3ccccc3C2=O)cc1`?
V-ATPase pHluor: inactive; Vif inh: inactive; CaV13 FRET inh: inactive; SR-BI HDL uptake: inactive; SR-BI uptake up: inactive; NTR1 agonist: inactive

Results for COc1cccc(/C=N/Nc2ncnc3scc(-c4ccccc4)c23)c1O ?
V-ATPase pHluor: inactive; Vif inh: inactive; CaV13 FRET inh: inactive; SR-BI HDL uptake: 115; SR-BI uptake up: inactive; NTR1 agonist: inactive

How did CCOc1cccc(NC(=O)C2CC(=O)N(C)C(=Nc3ccccc3)S2)c1 (stereo not given) do in these assays?
V-ATPase pHluor: inactive; Vif inh: inactive; SR-BI HDL uptake: 75; SR-BI uptake up: inactive; NTR1 agonist: inactive

What do the screens show for `COc1cc(Cl)cc(/C=C/c2ccc3ccccc3n2)c1OC(C)=O`?
V-ATPase pHluor: inactive; Vif inh: inactive; CaV13 FRET inh: inactive; SR-BI HDL uptake: 80.2; SR-BI uptake up: inactive; NTR1 agonist: inactive

How did COc1ccc(CCN=C(N)NS(=O)(=O)c2ccc(F)cc2)cc1 do in these assays?
V-ATPase pHluor: inactive; Vif inh: inactive; CaV13 FRET inh: 73; SR-BI HDL uptake: inactive; SR-BI uptake up: inactive; NTR1 agonist: inactive

Results for COc1ccc(N/C=C/C(=O)c2cc(OC)c(OC)c(OC)c2)cc1 ?
V-ATPase pHluor: inactive; Vif inh: inactive; CaV13 FRET inh: inactive; SR-BI HDL uptake: 72; SR-BI uptake up: inactive; NTR1 agonist: inactive

Results for Cc1ccccc1Oc1nc2c(C)cccn2c(=O)c1/C=C(\C#N)C(=O)Nc1c(C)n(C)n(-c2ccccc2)c1=O ?
V-ATPase pHluor: inactive; Vif inh: 124; CaV13 FRET inh: inactive; SR-BI HDL uptake: inactive; SR-BI uptake up: inactive; NTR1 agonist: inactive

What do the screens show for `O=C(/C=C/c1ccco1)Nc1ccccn1`?
V-ATPase pHluor: inactive; Vif inh: inactive; CaV13 FRET inh: inactive; SR-BI HDL uptake: inactive; SR-BI uptake up: inactive

How did COC(=O)c1cc2c(c3c4cc(F)ccc4n(S(=O)(=O)c4cccc(C)c4)c13)C(=O)N(Cc1ccco1)C2 do in these assays?
CaV13 FRET inh: inactive

What do the screens show for `COc1ccc(C2C3=C(CC(C)(C)CC3=O)Nc3cc4c(cc32)OCO4)cc1` (stereo not given)?
V-ATPase pHluor: inactive; Vif inh: inactive; SR-BI HDL uptake: inactive; SR-BI uptake up: inactive; NTR1 agonist: inactive

What do the screens show for `CSc1ccccc1NC(=O)CN(Cc1ccccc1)S(C)(=O)=O`?
V-ATPase pHluor: inactive; Vif inh: inactive; SR-BI HDL uptake: 75; SR-BI uptake up: inactive; NTR1 agonist: inactive

How did CC[C@]12c3[nH]c4ccc(Cl)cc4c3CCN1C(=O)[C@@H](CC(=O)NCc1ccc(OC)c(OC)c1)C[C@@H]2C(=O)N1CCN(C(=O)C2CC2)CC1 do in these assays?
V-ATPase pHluor: inactive; CaV13 FRET inh: inactive; SR-BI HDL uptake: inactive; SR-BI uptake up: inactive; NTR1 agonist: inactive

Results for CCCCc1ccc(S(=O)(=O)NC(=O)C2(C)CCN2C(=O)CCc2cccs2)cc1 (stereo not given) ?
Vif inh: inactive; CaV13 FRET inh: inactive

How did CCCCc1nc2cc(C(=O)N(C)CCc3cn[nH]c3)ccc2o1 do in these assays?
V-ATPase pHluor: 15; Vif inh: inactive; CaV13 FRET inh: inactive; SR-BI HDL uptake: inactive; SR-BI uptake up: inactive; NTR1 agonist: inactive

What do the screens show for `O=C(Nc1ccc(C(=O)N2CCCCC2)cc1)[C@H]1O[C@@H](n2ccc(=O)[nH]c2=O)[C@H](O)[C@@H]1O`?
CaV13 FRET inh: inactive

What do the screens show for `CSc1ccccc1NC(=O)C1=CC(c2cccs2)=NS(=O)(=O)N1C`?
V-ATPase pHluor: inactive; Vif inh: inactive; CaV13 FRET inh: inactive; SR-BI HDL uptake: inactive; SR-BI uptake up: inactive; NTR1 agonist: inactive

How did Cc1ccc(/C=N/NC(=O)C(O)c2ccccc2)o1 (stereo not given) do in these assays?
V-ATPase pHluor: inactive; Vif inh: inactive; CaV13 FRET inh: inactive; SR-BI HDL uptake: inactive; SR-BI uptake up: inactive; NTR1 agonist: inactive

What do the screens show for `COc1ccc(NC(=O)/C(C#N)=C/c2c(C)nn(-c3ccc(F)cc3)c2Cl)cc1OC`?
V-ATPase pHluor: inactive; Vif inh: inactive; CaV13 FRET inh: inactive; SR-BI HDL uptake: 76.0; SR-BI uptake up: inactive; NTR1 agonist: inactive

What do the screens show for `O=C(NCc1ccco1)c1cc([N+](=O)[O-])ccc1N1CCOCC1`?
V-ATPase pHluor: inactive; Vif inh: inactive; CaV13 FRET inh: inactive; NTR1 agonist: inactive

Results for Cc1ccc(S(=O)(=O)NCC(c2cccnc2)N2CCN(Cc3ccccc3)CC2)cc1 (stereo not given) ?
V-ATPase pHluor: inactive; Vif inh: inactive; SR-BI HDL uptake: inactive; SR-BI uptake up: inactive; NTR1 agonist: inactive

Results for COc1ccc(-c2nc(NC(=O)c3ccc(OCC(=O)N4CCOCC4)c(OC)c3)sc2C)cc1 ?
V-ATPase pHluor: inactive; Vif inh: inactive; CaV13 FRET inh: inactive; SR-BI HDL uptake: 71.5; SR-BI uptake up: inactive; NTR1 agonist: inactive

How did CCCCNc1ccc2c(c1)OC[C@H](Cc1ccccc1)NS2(=O)=O do in these assays?
CaV13 FRET inh: inactive

Results for O=C(NC(=S)N1CCN(c2nc(-c3ccccc3)cs2)CC1)c1cncc(Br)c1 ?
V-ATPase pHluor: inactive; Vif inh: inactive; CaV13 FRET inh: active; SR-BI HDL uptake: inactive; SR-BI uptake up: inactive; NTR1 agonist: inactive

Results for COc1cc(OC)c(NC(=O)/C=C/C(=O)O)cc1Cl ?
V-ATPase pHluor: inactive; Vif inh: inactive; CaV13 FRET inh: inactive; SR-BI HDL uptake: inactive; SR-BI uptake up: inactive; NTR1 agonist: inactive

How did COc1ccc(-c2csc(Nc3ccc(C)cn3)n2)cc1OC do in these assays?
V-ATPase pHluor: inactive; Vif inh: inactive; CaV13 FRET inh: inactive; SR-BI HDL uptake: 76.9; SR-BI uptake up: inactive; NTR1 agonist: inactive

How did COc1ccccc1NC(=O)c1ccc(NC(=O)COC(=O)CC(NC(=O)c2ccccc2Cl)c2ccccc2)cc1 (stereo not given) do in these assays?
V-ATPase pHluor: inactive; Vif inh: inactive; CaV13 FRET inh: inactive; SR-BI HDL uptake: 81; SR-BI uptake up: inactive; NTR1 agonist: inactive

Results for O=C1c2ccccc2C(Nc2ccc(S(=O)(=O)N3CCOCC3)cc2)N1c1ccccn1 (stereo not given) ?
V-ATPase pHluor: inactive; Vif inh: 52; CaV13 FRET inh: inactive; SR-BI HDL uptake: inactive; SR-BI uptake up: inactive; NTR1 agonist: inactive

What do the screens show for `O=C(CSc1nc(=O)[nH]c2c1CCCC2)Nc1cc(C(F)(F)F)cc(C(F)(F)F)c1`?
V-ATPase pHluor: inactive; Vif inh: inactive; CaV13 FRET inh: inactive; SR-BI HDL uptake: inactive; SR-BI uptake up: inactive; NTR1 agonist: inactive

Bioassay records as filed in PubChem.
